Assay outcomes deposited in PubChem BioAssay by several laboratories.
Shown is part of a subset that was picked to be rich in hits.
PTEN del growth – suppresses growth of cells with PTEN deletion | HCT116 PTEN-null viability, CellTiter-Glo, 60 h; stronger effect = lower value | viability, % at 10 µM | actives 1.2% (n = 140,000);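 active = viability at or below a set limit, 4 SD under the median of all tested compounds, cut at about 3.7% in these data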;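 note: PTEN knockout HCT116 line with beta catenin targeted HCT116 as companion control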
HCT116 bCat-KO – beta-catenin-lacking colon tumor cell growth suppression; HCT116 beta-catenin knockout viability, CellTiter-Glo, 60 h; stronger effect = lower value; viability, % at 10 µM; actives 1.5% (n = 140,000); AID 818;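 active = viability at or under a set limit, the compound median less 4 SD, cut at about 6% in these data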;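 note: 0% = Hyamine 1622 control at 20 µM and 100% = untreated cell control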
Fibroblast inh – blocks proliferation of human lung fibroblasts; actives 1.1% (n = 85,000); LL 47 human lung fibroblast viability, ATP luminescence; stronger effect = lower value; viability, % at 10 µM;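 active = viability at or below 50% in the single dose screen; inactive = viability above 50%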;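 note: compound exposure lasted 72 h before the ATP readout; 100% = median luminescence of untreated cell-only wells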
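material = human LL 47 lung fibroblast cells | dosing = compounds added from tenfold dosing solution, 0.1% DMSO final | timing = overnight cell rest, 72 h compound treatment at 37 °C | measured by = CellTiter-Glo luminescence measuring cellular ATP | evaluation = % viability versus median cells-only luminescence | control set = cell-only wells, no compound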
HUVEC prolif 384 – inhibitors of human endothelial cell proliferation | HUVEC proliferation, CellTiter-Glo luminescence, 72 h; stronger effect = lower value | viability, % at 10 µM (by protocol) | actives 1.1% (n = 86,000) | AID 648;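 active = viability at or below 30%; inactive = viability above 30%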;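 note: 100% = median luminescence of DMSO-only cell control wells on each plate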
Pyk2 oligo antag – blocks oligomerization of human Pyk2 in cells; Q14289; Q293 cells, Pyk2 FERM NanoBiT luminescence; stronger effect = lower value; z-score (the deposit names both 25 µM and 10 µM); actives 0.83% (n = 99,000); AID 1347419;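 active = Z-score of -3 or lower, scaled per plate to the spread of control and sample wells; inactive = z-score above -3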;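 note: negative z-score means lost luminescence so less FERM oligomerization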
Target sequence (Q14289 whole entry, looked up): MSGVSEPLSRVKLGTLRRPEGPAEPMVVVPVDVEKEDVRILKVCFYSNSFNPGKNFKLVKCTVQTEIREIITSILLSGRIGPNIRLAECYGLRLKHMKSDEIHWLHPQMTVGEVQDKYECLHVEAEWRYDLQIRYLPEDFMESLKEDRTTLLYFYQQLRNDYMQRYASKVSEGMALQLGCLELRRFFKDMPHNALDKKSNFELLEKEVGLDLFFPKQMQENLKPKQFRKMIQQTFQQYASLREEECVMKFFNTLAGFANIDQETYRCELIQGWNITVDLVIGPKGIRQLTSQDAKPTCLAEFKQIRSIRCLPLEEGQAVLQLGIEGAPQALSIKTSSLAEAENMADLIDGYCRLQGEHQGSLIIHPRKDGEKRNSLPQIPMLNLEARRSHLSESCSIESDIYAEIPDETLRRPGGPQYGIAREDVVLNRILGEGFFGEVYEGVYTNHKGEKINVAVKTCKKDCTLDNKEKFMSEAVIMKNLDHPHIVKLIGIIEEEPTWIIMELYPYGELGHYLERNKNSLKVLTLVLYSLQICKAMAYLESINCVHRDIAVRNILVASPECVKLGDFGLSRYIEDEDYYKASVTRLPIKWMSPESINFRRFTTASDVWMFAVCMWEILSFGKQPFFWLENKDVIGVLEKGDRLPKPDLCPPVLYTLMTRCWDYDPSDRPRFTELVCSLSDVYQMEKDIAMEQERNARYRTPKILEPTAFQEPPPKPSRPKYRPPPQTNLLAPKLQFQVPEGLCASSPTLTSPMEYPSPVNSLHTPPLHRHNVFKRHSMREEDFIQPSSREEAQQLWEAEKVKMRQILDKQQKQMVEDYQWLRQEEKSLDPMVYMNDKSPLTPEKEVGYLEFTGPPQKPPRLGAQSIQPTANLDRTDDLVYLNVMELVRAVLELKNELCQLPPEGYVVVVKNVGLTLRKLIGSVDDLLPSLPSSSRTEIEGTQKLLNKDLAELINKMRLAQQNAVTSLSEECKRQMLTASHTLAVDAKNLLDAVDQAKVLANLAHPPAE
H69AR inhibit – growth inhibitors of human H69AR lung tumor cells | AID 598 | actives 6% (n = 85,000) | H69AR lung tumor viability, ATP luminescence, 72 h; stronger effect = lower value | viability, % at 10 µM;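 active = viability at or below 40%; inactive = viability above 40%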;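 note: multidrug resistant small cell line overexpressing MRP-1 efflux transporter; 100% = mean luminescence of untreated control wells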
Numbers without * were called inactive.

Screening Cc1cccc(C(=O)Nc2nccs2)c1[N+](=O)[O-] returned PTEN del growth 102 and HCT116 bCat-KO 94.
For CCCC1=C(C(=O)OCC)C(c2ccc(OC)c(CSc3ccccn3)c2)C(C#N)=C(N)O1 (stereo not given) the results were PTEN del growth 89 and HCT116 bCat-KO 89.
For CCOC(=O)C(C)Sc1nc(-c2cccs2)ccc1C#N (stereo not given) the results were PTEN del growth 20, HCT116 bCat-KO 18, Fibroblast inh 77, HUVEC prolif 384 53, Pyk2 oligo antag -0.21 and H69AR inhibit 4.0*.
CC1=C(C(=O)Nc2ccccc2)C(c2ccco2)C(C#N)=C(SCC(=O)Nc2cccc(C)c2C)N1 (stereo not given) was read as PTEN del growth 52, HCT116 bCat-KO 61, Fibroblast inh 83, HUVEC prolif 384 96, Pyk2 oligo antag -0.45 and H69AR inhibit 66.
Screening Cc1nn(C)c(C)c1NC(=O)CSc1nc(-c2ccccc2Cl)nc2c1cnn2-c1ccccc1 returned PTEN del growth 74, HCT116 bCat-KO 89, Fibroblast inh 95, HUVEC prolif 384 90, Pyk2 oligo antag 0.36 and H69AR inhibit 30*.
`Nc1ccc(O)c(-c2nc3ccccc3s2)c1` gave PTEN del growth 3.4*, HCT116 bCat-KO 8, Fibroblast inh 82, HUVEC prolif 384 74, Pyk2 oligo antag -1.5 and H69AR inhibit 97.
Screening O=C(CSc1nc2ccccc2o1)NCCOc1ccccc1 returned PTEN del growth 99, HCT116 bCat-KO 94, Fibroblast inh 96, HUVEC prolif 384 93, Pyk2 oligo antag 0.97 and H69AR inhibit 94.
`O=C(NCCCn1ccnc1)c1cc2cc([N+](=O)[O-])ccc2oc1=O` gave PTEN del growth 102 and HCT116 bCat-KO 90.
Screening CCN(CC)CCNC(=O)Cc1nn(CC)c(=O)c2ccccc12 returned PTEN del growth 105, HCT116 bCat-KO 110, Fibroblast inh 97, HUVEC prolif 384 113, Pyk2 oligo antag 0.03 and H69AR inhibit 108.
Screening CCOC(=O)N1CCC(NC(=O)c2cc3c(-c4cccc(OC)c4)nn(C)c3s2)CC1 returned PTEN del growth 75, HCT116 bCat-KO 82, Fibroblast inh 93, HUVEC prolif 384 75, Pyk2 oligo antag -2.5 and H69AR inhibit 10*.
CCCn1c(NC(=O)C2CCN(S(=O)(=O)c3cccs3)CC2)nc2ccccc21 was read as PTEN del growth 8, HCT116 bCat-KO 10, Fibroblast inh 65, HUVEC prolif 384 72, Pyk2 oligo antag -1.6 and H69AR inhibit 39*.
For O=[N+]([O-])c1cc(C(F)(F)F)ccc1-n1nnc2ccccc21 the results were PTEN del growth 84 and HCT116 bCat-KO 85.
Screening Cc1[nH]c(=O)[nH]c(=O)c1S(=O)(=O)N1CCCC1 returned PTEN del growth 95, HCT116 bCat-KO 88 and Pyk2 oligo antag 0.45.
`Cc1n[nH]c(C)c1N1C(=O)c2cccc3c(Br)ccc(c23)C1=O` gave PTEN del growth 57, HCT116 bCat-KO 4.8*, Fibroblast inh 93, HUVEC prolif 384 71, Pyk2 oligo antag 1.3 and H69AR inhibit 95.
Screening Cc1cccc(NC(c2ccc(C)s2)c2ccc3ccc(C)nc3c2O)n1 (stereo not given) returned PTEN del growth 1.7* and HCT116 bCat-KO 2.4*.
`Cc1[nH]nc(-c2ccc(O)c(C)c2O)c1Oc1ccccc1` gave PTEN del growth 80, HCT116 bCat-KO 81, Fibroblast inh 92, HUVEC prolif 384 101, Pyk2 oligo antag -3.4* and H69AR inhibit 93.
For COc1cc(OC)cc(C(=O)N[C@H](C(=O)OCC(=O)Nc2ccc(F)c(F)c2)C(C)C)c1 the results were PTEN del growth 92 and HCT116 bCat-KO 92.
Screening CC(=C/C(=O)O)/C(=C/c1ccccc1)C(=O)O returned PTEN del growth 104 and HCT116 bCat-KO 91.
Screening Fc1ccc2c(Cl)c(-c3nnc(-c4cccs4)o3)sc2c1 returned PTEN del growth 68, HCT116 bCat-KO 95, Fibroblast inh 24*, HUVEC prolif 384 51, Pyk2 oligo antag -0.43 and H69AR inhibit 12*.
For Cc1ccc2c(c1)cc(CN(Cc1ccco1)C(=O)COc1ccccc1)c1nnnn12 the results were PTEN del growth 73, HCT116 bCat-KO 79, Fibroblast inh 102, HUVEC prolif 384 84, Pyk2 oligo antag -1.2 and H69AR inhibit 38*.
For O=C(O)C1CCCN1C(=O)OCc1ccccc1 (stereo not given) the results were PTEN del growth 100, HCT116 bCat-KO 101, Fibroblast inh 95, HUVEC prolif 384 105, Pyk2 oligo antag -0.21 and H69AR inhibit 95.
Screening C/C(=N/N1CCN(c2ccccn2)CC1)c1cccc([N+](=O)[O-])c1 returned PTEN del growth 98 and HCT116 bCat-KO 94.
